# Experimental data as given in ChEMBL document CHEMBL2384907, “Identification of substituted pyrimido[5,4-b]indoles as selective Toll-like receptor 4 ligands” (J Med Chem, 2013).
# How the values were obtained:
# Assay type in all cases: cell-based
# [1] = target: Toll-like receptor 4 (Homo sapiens) (UniProt O00206); assay: Activation of human TLR4 transfected in HEK293 cells after 18 hrs by SEAP assay relative to N-cyclohexyl-2-(4-oxo-3-phenyl-4,5-dihydro-3H-pyrimido[5,4-b]indol-2-ylthio)acetamide; parameters: concentration or dose not given beside the values
# Procedure, shortened: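 Human TLR4 HEK-Blue cells (2.5 × 10^4/well) given compound at 10 μM for 18 h, 0.5% DMSO vehicle; SEAP in supernatant read at 630 nm, normalized to reference hit set at 100. LPS 10 ng/mL positive control.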
# [2] = target: T1, Toll-like receptor 4 (Mus musculus) (UniProt Q9QUK6); assay: Activation of mouse TLR4 transfected in HEK293 cells after 18 hrs by SEAP assay relative to N-cyclohexyl-2-(4-oxo-3-phenyl-4,5-dihydro-3H-pyrimido[5,4-b]indol-2-ylthio)acetamide
# T1 sequence (whole entry): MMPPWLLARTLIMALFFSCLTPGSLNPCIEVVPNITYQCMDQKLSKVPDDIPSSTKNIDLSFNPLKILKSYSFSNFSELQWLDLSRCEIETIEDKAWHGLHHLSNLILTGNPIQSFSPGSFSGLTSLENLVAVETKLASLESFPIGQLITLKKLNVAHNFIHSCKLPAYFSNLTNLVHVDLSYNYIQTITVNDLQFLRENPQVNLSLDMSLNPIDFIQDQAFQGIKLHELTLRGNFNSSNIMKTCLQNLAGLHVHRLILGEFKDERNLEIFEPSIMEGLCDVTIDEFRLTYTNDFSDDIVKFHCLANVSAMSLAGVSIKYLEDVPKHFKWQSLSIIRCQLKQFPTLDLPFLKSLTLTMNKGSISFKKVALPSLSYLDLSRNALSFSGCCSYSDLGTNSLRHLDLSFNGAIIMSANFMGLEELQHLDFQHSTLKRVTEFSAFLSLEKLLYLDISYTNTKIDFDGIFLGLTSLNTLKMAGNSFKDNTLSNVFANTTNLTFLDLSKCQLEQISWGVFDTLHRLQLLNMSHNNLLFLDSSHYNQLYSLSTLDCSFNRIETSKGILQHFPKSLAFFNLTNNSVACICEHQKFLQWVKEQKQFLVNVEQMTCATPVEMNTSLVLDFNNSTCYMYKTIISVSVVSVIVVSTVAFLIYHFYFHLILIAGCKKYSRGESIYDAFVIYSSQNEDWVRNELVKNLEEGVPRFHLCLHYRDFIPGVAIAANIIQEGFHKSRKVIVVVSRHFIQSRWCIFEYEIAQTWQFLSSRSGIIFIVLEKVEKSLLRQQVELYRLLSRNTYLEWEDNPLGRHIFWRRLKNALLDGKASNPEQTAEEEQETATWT
# Procedure, shortened: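 Mouse TLR4 HEK-Blue cells (2.5 × 10^4/well) given titrated doses 312 nM–10 μM for 18 h, 0.5% DMSO vehicle; SEAP at 630 nm. Percent-activity curves, AUC by trapezoid method, normalized to reference hit set at 100. LPS 10 ng/mL control.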
# [3] = target: T1, Toll-like receptor 4 (Mus musculus); assay: Activation of TLR4 in C57BL/6 mouse BMDC cells assessed as AUC of IL6 release after 18 hrs by ELISA relative to N-cyclohexyl-2-(4-oxo-3-phenyl-4,5-dihydro-3H-pyrimido[5,4-b]indol-2-ylthio)acetamide
# Procedure, shortened: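 C57BL/6 bone marrow DC, 10^5 cells/well in RPMI-10% FCS, 18 h at 37 °C with titrated doses 312 nM–10 μM; supernatant IL-6 by ELISA. Each curve converted to percent activity (background subtracted, plate-adjusted), AUC by trapezoid method, normalized to reference hit set at 100 per experiment. LPS 10 ng/mL positive control; 0.5% DMSO vehicle.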
# [4] = target: Toll-like receptor 4 (Homo sapiens) (UniProt O00206); assay: Activation of TLR4 in human PBMC cells assessed as AUC of IL8 release at 10 uM after 18 hrs by ELISA relative to N-cyclohexyl-2-(4-oxo-3-phenyl-4,5-dihydro-3H-pyrimido[5,4-b]indol-2-ylthio)acetamide
# Procedure, shortened: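 Human PBMC from buffy coats, 1 × 10^6/mL in complete RPMI, 18 h at 37 °C, 5% CO2 with compound at 10 μM; IL-8 in supernatant by ELISA, normalized to reference hit set at 100. LPS 10 ng/mL positive control.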
# [5] = target: T1, Toll-like receptor 4 (Mus musculus); assay: Activation of TLR4 in C57BL/6 mouse BMDC cells assessed as AUC of IP10 release at 5 uM after 18 hrs by ELISA relative to N-cyclohexyl-2-(4-oxo-3-phenyl-4,5-dihydro-3H-pyrimido[5,4-b]indol-2-ylthio)acetamide
# Sequence of Toll-like receptor 4 (Homo sapiens) (O00206 whole entry): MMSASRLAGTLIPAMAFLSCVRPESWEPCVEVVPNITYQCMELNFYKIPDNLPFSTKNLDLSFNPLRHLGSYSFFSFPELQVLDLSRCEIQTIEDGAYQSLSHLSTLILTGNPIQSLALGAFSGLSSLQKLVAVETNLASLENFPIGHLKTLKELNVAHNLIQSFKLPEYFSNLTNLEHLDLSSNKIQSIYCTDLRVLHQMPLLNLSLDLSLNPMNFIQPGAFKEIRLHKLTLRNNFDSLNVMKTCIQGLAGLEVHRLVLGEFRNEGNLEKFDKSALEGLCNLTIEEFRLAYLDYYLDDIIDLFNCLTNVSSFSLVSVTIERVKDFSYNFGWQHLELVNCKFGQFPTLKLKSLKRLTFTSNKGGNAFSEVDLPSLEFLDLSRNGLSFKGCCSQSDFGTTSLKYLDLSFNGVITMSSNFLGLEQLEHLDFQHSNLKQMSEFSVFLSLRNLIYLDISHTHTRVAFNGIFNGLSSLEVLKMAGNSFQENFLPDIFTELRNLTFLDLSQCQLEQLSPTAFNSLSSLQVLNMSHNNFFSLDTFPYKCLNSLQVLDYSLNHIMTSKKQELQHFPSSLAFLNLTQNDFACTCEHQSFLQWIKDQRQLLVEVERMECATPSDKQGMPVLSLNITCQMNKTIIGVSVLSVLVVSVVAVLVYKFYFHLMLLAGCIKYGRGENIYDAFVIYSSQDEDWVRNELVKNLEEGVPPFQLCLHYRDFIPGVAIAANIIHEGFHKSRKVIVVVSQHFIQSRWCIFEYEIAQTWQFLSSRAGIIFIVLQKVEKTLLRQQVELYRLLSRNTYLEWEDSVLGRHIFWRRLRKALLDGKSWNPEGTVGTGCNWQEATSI
Structure (SMILES),Activity [1],Activity [2],Activity [3],Activity [4],Activity [5]
O=C(CSc1nc2c([nH]c3ccccc32)c(=O)n1-c1ccccc1)Nc1cccc(F)c1,39%,11%,14%,13%,45%
O=C(CSc1nc2c3ccccc3nc-2c(O)n1-c1ccccc1)NCC1CCCO1 (stereo not given),13%,21%,< 23%,8%,54%
O=C(CSc1nc2c([nH]c3ccccc32)c(=O)n1-c1ccccc1)Nc1ccccc1F,71%,43%,36%,61%,54%
O=C(CSc1nc2c([nH]c3ccccc32)c(=O)n1C1CCCCC1)NC1CCCCC1,40%,56%,71%,27%,61%
CC(C)CCNC(=O)CSc1nc2c([nH]c3ccccc32)c(=O)n1-c1ccccc1,38%,56%,61%,53%,62%
O=C(CSc1nc2c([nH]c3ccccc32)c(=O)n1-c1ccccc1)NC1CCC1,32%,18%,35%,19%,66%
CC(C)CNC(=O)CSc1nc2c([nH]c3ccccc32)c(=O)n1-c1ccccc1,21%,24%,44%,11%,53%
CCNC(=O)CSc1nc2c([nH]c3ccccc32)c(=O)n1-c1ccccc1,8%,< 1%,< 1%,4%,< 1%
O=C(CSc1nc2c([nH]c3ccccc32)c(=O)n1-c1ccccc1)Nc1nccs1,12%,2%,1%,5%,< 1%
O=C(CSc1nc2c([nH]c3ccccc32)c(=O)n1C1CCCCC1)NC1CCCC1,33%,19%,47%,14%,47%
Cc1ccc(-n2c(SCC(=O)NC3CCCCC3)nc3c([nH]c4ccccc43)c2=O)cc1,2%,2%,< 1%,6%,< 1%
O=C(CSc1nc2c([nH]c3ccccc32)c(=O)n1-c1ccccc1)Nc1ccc2cn[nH]c2c1,< 1%,< 1%,3%,7%,< 1%
O=C(CSc1nc2c([nH]c3ccccc32)c(=O)n1-c1ccccc1)Nc1ccccc1,31%,21%,11%,15%,44%
CCCC(C)NC(=O)CSc1nc2c([nH]c3ccccc32)c(=O)n1-c1ccccc1 (stereo not given),13%,17%,12%,6%,55%
O=C(CSc1nc2c([nH]c3ccccc32)c(=O)n1CCc1ccccc1)NC1CCCCC1,1%,1%,< 1%,5%,< 1%
CCCCCCCCCCCCn1c2ccccc2c2nc(SCC(=O)NC3CCCCC3)n(-c3ccccc3)c(=O)c21,10%,4%,< 1%,< 1%,< 1%
NC(=O)Cn1c2ccccc2c2nc(SCC(=O)NC3CCCCC3)n(-c3ccccc3)c(=O)c21,11%,8%,1%,4%,1%

Structure (SMILES),Activity [1],Activity [2],Activity [3],Activity [4],Activity [5]
CC(C)(C)CCNC(=O)CSc1nc2c([nH]c3ccccc32)c(=O)n1-c1ccccc1,72%,126%,99%,95%,85%
CCCCNC(=O)CSc1nc2c([nH]c3ccccc32)c(=O)n1-c1ccccc1,32%,31%,49%,29%,61%
CCC(CC)NC(=O)CSc1nc2c([nH]c3ccccc32)c(=O)n1-c1ccccc1,11%,8%,< 10%,< 1%,26%
O=C(CSc1nc2c([nH]c3ccccc32)c(=O)n1-c1ccccc1)NC1CCCCCC1,100%,99%,126%,118%,107%
O=C(CSc1nc2c([nH]c3ccccc32)c(=O)n1-c1ccccc1)NCc1ccco1,27%,5%,18%,15%,26%
O=C(CSc1nc2c([nH]c3ccccc32)c(=O)n1-c1ccccc1)NC1CCCCCCC1,64%,95%,114%,73%,98%
O=C(CSc1nc2c([nH]c3ccccc32)c(=O)n1-c1ccccc1)Nc1ccc2ccccc2c1,21%,2%,< 1%,< 1%,< 1%
O=C(CSc1nc2c([nH]c3ccccc32)c(=O)n1-c1ccc2ccccc2c1)NC1CCCCC1,3%,6%,3%,< 1%,< 1%
CCCCCNC(=O)CSc1nc2c([nH]c3ccccc32)c(=O)n1-c1ccccc1,23%,42%,40%,25%,40%
O=C(CSc1nc2c([nH]c3ccccc32)c(=O)n1-c1ccc(F)cc1)NC1CCCCC1,51%,41%,48%,5%,72%
CCCCCCNC(=O)CSc1nc2c([nH]c3ccccc32)c(=O)n1-c1ccccc1,8%,4%,< 1%,7%,< 1%
O=C(CSc1nc2c([nH]c3ccccc32)c(=O)n1-c1ccccc1)NC1CCCC1,23%,28%,53%,5%,52%
COC(=O)CCCn1c2ccccc2c2nc(SCC(=O)NC3CCCCC3)n(-c3ccccc3)c(=O)c21,19%,9%,4%,124%,19%
O=C(CSc1nc2c([nH]c3ccccc32)c(=O)n1-c1ccccc1)NC1CCNCC1,< 1%,< 1%,< 1%,17%,< 1%
CCC(C)CCNC(=O)CSc1nc2c([nH]c3ccccc32)c(=O)n1-c1ccccc1 (stereo not given),17%,29%,30%,23%,45%
CC(C)(C)NC(=O)CSc1nc2c([nH]c3ccccc32)c(=O)n1-c1ccccc1,6%,< 1%,< 1%,5%,< 1%
O=C(CSc1nc2c([nH]c3ccccc32)c(=O)n1-c1ccccc1)Nc1ccc(F)cc1,108%,81%,103%,107%,70%
